The text below walks through data of ChEMBL document CHEMBL2034946, “Synthesis and biological evaluation of cyclic sulfamide derivatives as 11β-hydroxysteroid dehydrogenase 1 inhibitors” (ACS Med Chem Lett, 2012).

For data set [1], the target named is 11-beta-hydroxysteroid dehydrogenase 1 (Homo sapiens, UniProt P28845). Nature of the data set: Inhibition of human 11beta-HSD1 expressed in CHO-K1 cells using cortisone as substrate after 3 hrs by HTRF assay. The format is cell-based. An outline of the steps: (§1)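 Cells overexpressing human or mouse 11β-HSD1 incubated with cortisone plus compound for 3 h; cortisol measured by HTRF. IC50 fitted from concentration-dependent inhibition curves; means ± SEM of triplicate experiments.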
Chain of 11-beta-hydroxysteroid dehydrogenase 1 (Homo sapiens, UniProt P28845) (P28845 whole entry): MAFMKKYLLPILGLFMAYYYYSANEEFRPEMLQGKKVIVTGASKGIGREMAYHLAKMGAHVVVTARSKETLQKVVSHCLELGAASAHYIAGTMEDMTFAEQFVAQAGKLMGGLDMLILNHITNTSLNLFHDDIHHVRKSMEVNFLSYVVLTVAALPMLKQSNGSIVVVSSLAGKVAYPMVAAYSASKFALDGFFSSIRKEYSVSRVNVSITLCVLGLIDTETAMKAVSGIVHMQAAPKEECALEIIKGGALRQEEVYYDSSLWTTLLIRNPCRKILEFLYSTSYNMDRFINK
(In TR-FRET formats the signal depends on donor and acceptor labels being close together.)

Data set [2] addresses 11-beta-hydroxysteroid dehydrogenase 1 (Mus musculus, UniProt P50172). The data set can be described thus: Inhibition of mouse 11beta-HSD1 expressed in CHO-K1 cells using cortisone as substrate after 3 hrs by HTRF assay. The format is cell-based. An outline of the steps:
as §1

A short description of data set [3]: Metabolic stability in human liver microsomes assessed as compound remaining after 30 mins. The format is ADME, Microsome. As to conditions: read-out: Stability; call rule not given here. An outline of the steps: (§2)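 Human and rat liver microsomes incubated with compound for 30 min; stability reported as percent parent compound remaining.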
(In general: Liver microsomes are a subcellular fraction often used to study metabolism.)

Data set [4] concerns Mus musculus. The data set can be described thus: Ex-vivo inhibition of 11betaHSD1 in C57BL/6 mouse fat at 20 mg/kg, po after 2 hrs by ELISA. Particulars: C57BL/6, 2 h. It counts as functional. An outline of the steps:
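Normal mice dosed orally (1, 5, 10 or 20 mpk); 11β-HSD1 activity in fat tissue measured ex vivo 2 h post-dose.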
A general note: In an ELISA, binding on a coated surface is turned into a signal by an enzyme label.

For data set [5], the system named is Mus musculus. Nature of the data set: Ex-vivo inhibition of 11betaHSD1 in C57BL/6 mouse liver at 20 mg/kg, po after 2 hrs by ELISA. The format is functional. Particulars: C57BL/6, Liver. An outline of the steps: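 Normal mice given 20 mpk orally; liver tissue taken 2 h after dosing and 11β-HSD1 activity measured ex vivo as % inhibition relative to vehicle.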

Data set [6] in a line: Metabolic stability in rat liver microsomes assessed as compound remaining after 30 mins. The format is ADME, Microsome. As to conditions: read-out: Stability. An outline of the steps: as §2

In general, IC50 refers to the concentration that inhibits the measured activity by half. Usually inhibition in vivo stands for the drop in the measured response relative to a control, in per cent. High values mean a response far below the control, low ones a response near the control.

Chain of 11-beta-hydroxysteroid dehydrogenase 1 (Mus musculus, UniProt P50172) (P50172 whole entry): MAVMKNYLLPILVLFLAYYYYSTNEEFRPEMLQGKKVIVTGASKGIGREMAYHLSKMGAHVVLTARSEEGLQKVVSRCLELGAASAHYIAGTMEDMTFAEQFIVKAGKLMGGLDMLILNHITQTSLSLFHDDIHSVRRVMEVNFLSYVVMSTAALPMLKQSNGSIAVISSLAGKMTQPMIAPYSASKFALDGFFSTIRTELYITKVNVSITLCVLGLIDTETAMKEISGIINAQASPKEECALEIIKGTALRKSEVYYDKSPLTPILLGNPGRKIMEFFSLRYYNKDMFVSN

On to `O=C(O)CN1CCCN(c2ccccc2)S1(=O)=O`, for which, in data set [1] (cho-k1), the IC50 entry is “Not Active”.

For `NC(=O)[C@]12CC3CC(C1)[C@@H](NC(=O)CN1CCCN(c4ccccc4)S1(=O)=O)C(C3)C2`, the figures for the IC50 in data set [2] and in data set [1] (read-out: IC50) were 207 nM and 17 nM, respectively.

In the case of `NC(=O)[C@]12CC3CC(C1)[C@@H](NC(=O)CN1CCCN(c4c(Cl)cc(Cl)cc4Cl)S1(=O)=O)C(C3)C2`, the values for the remaining at 0.5 h in data set [3] and in data set [6] were 61% and 57%, respectively. For the same compound, the IC50 was 4 nM in data set [2] and 1 nM in data set [1] (read-out: IC50). Moreover, the results for the inhibition in vivo at 20 mg/kg with Mus musculus [4] and in the data set with Mus musculus [5] were 92.1% and 83.7%, respectively.

Take `CC1(C)CN(CC(=O)N[C@H]2C3CC4CC2C[C@](C(N)=O)(C4)C3)S(=O)(=O)N(c2c(Cl)cc(Cl)cc2Cl)C1`: the IC50 in data set [2] was determined as 26 nM; in data set [1] (read-out: IC50), 5 nM. For the same compound, 20 mg/kg produced 29.9% inhibition in vivo in the data set on Mus musculus [4].

For `O=C(CN1CCCN(c2ccccc2)S1(=O)=O)NC12CC3CC(CC(C3)C1)C2`, the IC50 in data set [1] (read-out: IC50) came out at 3370 nM.

For the compound `NC(=O)[C@]12CC3CC(C1)[C@@H](NC(=O)CN1CCCN(c4c(F)cc(F)cc4F)S1(=O)=O)C(C3)C2`, the IC50 amounted to 157 nM in data set [2] and 20 nM in data set [1] (read-out: IC50).

On to `CN(CC(=O)N[C@H]1C2CC3CC1C[C@](C(N)=O)(C3)C2)S(=O)(=O)N(C)c1c(Cl)cc(Cl)cc1Cl`, for which the remaining at 0.5 h turned out to be 21% in data set [3] and 7% in data set [6]. In addition, the IC50 is 2 nM in data set [2] and 1 nM in data set [1] (read-out: IC50). For the same compound, the results for the inhibition in vivo at 20 mg/kg with Mus musculus [4] and in the data set on Mus musculus [5] were 33.3% and 57.8%, respectively.

Consider `NC(=O)[C@]12CC3CC(C1)[C@@H](NC(=O)CN1CC4(CC4)CN(c4c(Cl)cc(Cl)cc4Cl)S1(=O)=O)C(C3)C2`, for which the IC50 was 23 nM in data set [2] and 5 nM in data set [1] (read-out: IC50). In the data set on Mus musculus [4], this compound showed an inhibition in vivo at 20 mg/kg of 39.6%.

As for `O=C(CN1CCCN(CCc2ccccc2)S1(=O)=O)NC1C2CC3CC(C2)CC1C3` (stereo not given), in data set [1] (read-out: IC50), the IC50 stood at 1660 nM.
